The species named for assay [1] is Rattus norvegicus. Kind of assay: Compound was tested for its ability to inhibit the after hyperpolarization which follows the action potential in rat sympathetic neurons. It is filed as functional, organism-based. Particulars: Sympathetic neuron. Summed up: (§1)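 Cultured neurons (3-10 days in culture); action potentials evoked every 5 s by depolarizing current pulses; drugs applied at known concentration in continuously flowing bath. AHP amplitude measured with and without compound for percent inhibition. Dequalinium tested on every cell; EMR = ratio of concentrations of compound and dequalinium giving 50% AHP inhibition in the same experiment. IC50 and EMR from simultaneous nonlinear least-squares Hill fits; each concentration tested on at least three neurons.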

The species named for assay [2] is Rattus norvegicus. Kind of assay: The equieffective molar ratio of the concentrations of the test compound and dequalinium that cause 50% inhibition of the after hyper polarization (AHP). It is filed as functional. In outline: as §1
For assay [3], the species on record is Rattus norvegicus. The assay is described as follows: The equieffective molar ratio of the concentrations of the test compound and after hyperpolarization (AHP). The class given is functional.

Consider `Nc1cc[n+](CCCCCCCCCCCC[n+]2ccc(N)c3ccccc32)c2ccccc12`, for which, in assay [1], the IC50 – broadly, the point on the concentration scale where inhibition reaches its midpoint – amounted to 1700 nM. For the same molecule, the EMR in assay [2] stood at 1.8.
With `Nc1cc[n+](CCCCCCCCCC[n+]2ccc(N)c3ccccc32)c2ccccc12`, in assay [2], the EMR was 1.3.
In turn, `Nc1cc[n+](CCCC[n+]2ccc(N)c3ccccc32)c2ccccc12` gave an IC50 in assay [1] of 1800 nM. The EMR in assay [2] is listed as 3.2.
The matching figures for `Nc1cc[n+](CCCCCC[n+]2ccc(N)c3ccccc32)c2ccccc12`: 2000 nM and 1.8.
`Nc1cc[n+](CCC[n+]2ccc(N)c3ccccc32)c2ccccc12` had an IC50 in assay [1] of 4500 nM. Also, the EMR in assay [3] came out at 8.3.
In the case of `Nc1cc[n+](CCCCC[n+]2ccc(N)c3ccccc32)c2ccccc12`, the IC50 in assay [1] was 1000 nM. Also, the EMR in assay [2] is reported as 1.
In assay [1], `Nc1cc[n+](CCCCCCCC[n+]2ccc(N)c3ccccc32)c2ccccc12` came in with an IC50 of 2000 nM. Further, the EMR in assay [2] stood at 2.1.
Consider `Cc1cc(N)c2ccccc2[n+]1CCCCCCCCCC[n+]1c(C)cc(N)c2ccccc21.[Cl-].[Cl-]` [DEQUALINIUM CHLORIDE], for which it took 900 nM to reach half-maximal inhibition in assay [1] (IC50). For the same molecule, the EMR in assay [3] was 1.
